Measured values published in publication PMC12627342 (Journal of Advanced Research, 2025).

Tested on: B. subtilis ATCC 6633
Test: MIC assay
Format: cell-based
Conditions: B. subtilis ATCC 6633, Gram-positive
Method in brief: (§1)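 Broth microdilution: test compound dissolved in physiological saline, two-fold serially diluted across wells (50 μL broth each). 50 μL bacterial suspension added (1.0 × 10⁶ CFU/mL). Incubation 16 h at 37 °C with constant agitation. MIC read visually together with absorbance at 600 nm. Each sample run in triplicate.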

Substance | MIC [µM]
Ac-GLFKFLRKFFNFIKR-NH2 [P-γ, Ac-GLFKFLRKFFNFIKR-NH2] | 12.5
Ac-GLFKFLRKFFNKIKR-NH2 [P-β, Ac-GLFKFLRKFFNKIKR-NH2] | 6.25
Ac-GLRKALRKFANKIKR-NH2 [P-α-05, Ac-GLRKALRKFANKIKR-NH2] | 25
Ac-GLRKFLRKFFNKIKR-NH2 [P-α, Ac-GLRKFLRKFFNKIKR-NH2] | 6.25
Ac-GLRKILRKFINKIKR-NH2 [P-α-03, Ac-GLRKILRKFINKIKR-NH2] | 3.125
Ac-GLRKLLRKFLNKIKR-NH2 [P-α-04, Ac-GLRKLLRKFLNKIKR-NH2] | 3.125
Ac-GLRKMLRKFMNKIKR-NH2 [P-α-06, Ac-GLRKMLRKFMNKIKR-NH2] | 6.25
Ac-GLRKVLRKFVNKIKR-NH2 [P-α-01, Ac-GLRKVLRKFVNKIKR-NH2] | 6.25
Ac-GLWKWLRKFWNKIKR-NH2 [P-β-02, Ac-GLWKWLRKFWNKIKR-NH2] | 6.25
Polymyxin B [reference compound] | 1.56

Tested on: S. aureus (MDR)
Test: MIC assay
Format: cell-based
Conditions: Gram-positive
Method in brief: as §1

Substance | MIC [µM]
Ac-GLFKFLRKFFNFIKR-NH2 [P-γ, Ac-GLFKFLRKFFNFIKR-NH2] | 50
Ac-GLFKFLRKFFNKIKR-NH2 [P-β, Ac-GLFKFLRKFFNKIKR-NH2] | 6.25
Ac-GLRKALRKFANKIKR-NH2 [P-α-05, Ac-GLRKALRKFANKIKR-NH2] | 50
Ac-GLRKFLRKFFNKIKR-NH2 [P-α, Ac-GLRKFLRKFFNKIKR-NH2] | 6.25
Ac-GLRKILRKFINKIKR-NH2 [P-α-03, Ac-GLRKILRKFINKIKR-NH2] | 6.25
Ac-GLRKLLRKFLNKIKR-NH2 [P-α-04, Ac-GLRKLLRKFLNKIKR-NH2] | 3.125
Ac-GLRKMLRKFMNKIKR-NH2 [P-α-06, Ac-GLRKMLRKFMNKIKR-NH2] | 12.5
Ac-GLRKVLRKFVNKIKR-NH2 [P-α-01, Ac-GLRKVLRKFVNKIKR-NH2] | 25
Ac-GLWKWLRKFWNKIKR-NH2 [P-β-02, Ac-GLWKWLRKFWNKIKR-NH2] | 25
Polymyxin B [reference compound] | 25

Tested on: E. coli ATCC 25922
Test: MIC assay
Format: cell-based
Conditions: E. coli ATCC 25922, Gram-negative
Method in brief: as §1

Substance | MIC [µM]
Ac-GLFKFLRKFFNFIKR-NH2 [P-γ, Ac-GLFKFLRKFFNFIKR-NH2] | 12.5
Ac-GLFKFLRKFFNKIKR-NH2 [P-β, Ac-GLFKFLRKFFNKIKR-NH2] | 6.25
Ac-GLRKALRKFANKIKR-NH2 [P-α-05, Ac-GLRKALRKFANKIKR-NH2] | 50
Ac-GLRKFLRKFFNKIKR-NH2 [P-α, Ac-GLRKFLRKFFNKIKR-NH2] | 6.25
Ac-GLRKILRKFINKIKR-NH2 [P-α-03, Ac-GLRKILRKFINKIKR-NH2] | 3.125
Ac-GLRKLLRKFLNKIKR-NH2 [P-α-04, Ac-GLRKLLRKFLNKIKR-NH2] | 3.125
Ac-GLRKMLRKFMNKIKR-NH2 [P-α-06, Ac-GLRKMLRKFMNKIKR-NH2] | 12.5
Ac-GLRKVLRKFVNKIKR-NH2 [P-α-01, Ac-GLRKVLRKFVNKIKR-NH2] | 12.5
Ac-GLWKWLRKFWNKIKR-NH2 [P-β-02, Ac-GLWKWLRKFWNKIKR-NH2] | 12.5
Polymyxin B [reference compound] | 0.78

Tested on: E. aerogenes (MDR)
Test: MIC assay
Format: cell-based
Conditions: Gram-negative
Method in brief: as §1

Substance | MIC [µM]
Ac-GLFKFLRKFFNFIKR-NH2 [P-γ, Ac-GLFKFLRKFFNFIKR-NH2] | 50
Ac-GLFKFLRKFFNKIKR-NH2 [P-β, Ac-GLFKFLRKFFNKIKR-NH2] | 12.5
Ac-GLRKALRKFANKIKR-NH2 [P-α-05, Ac-GLRKALRKFANKIKR-NH2] | 50
Ac-GLRKFLRKFFNKIKR-NH2 [P-α, Ac-GLRKFLRKFFNKIKR-NH2] | 12.5
Ac-GLRKILRKFINKIKR-NH2 [P-α-03, Ac-GLRKILRKFINKIKR-NH2] | 12.5
Ac-GLRKLLRKFLNKIKR-NH2 [P-α-04, Ac-GLRKLLRKFLNKIKR-NH2] | 6.25
Ac-GLRKMLRKFMNKIKR-NH2 [P-α-06, Ac-GLRKMLRKFMNKIKR-NH2] | 25
Ac-GLRKVLRKFVNKIKR-NH2 [P-α-01, Ac-GLRKVLRKFVNKIKR-NH2] | 50
Ac-GLWKWLRKFWNKIKR-NH2 [P-β-02, Ac-GLWKWLRKFWNKIKR-NH2] | 25

Tested on: A. baumannii (MDR)
Test: MIC assay
Format: cell-based
Conditions: Gram-negative
Method in brief: as §1

Substance | MIC [µM]
Ac-GLFKFLRKFFNFIKR-NH2 [P-γ, Ac-GLFKFLRKFFNFIKR-NH2] | 12.5
Ac-GLFKFLRKFFNKIKR-NH2 [P-β, Ac-GLFKFLRKFFNKIKR-NH2] | 6.25
Ac-GLRKALRKFANKIKR-NH2 [P-α-05, Ac-GLRKALRKFANKIKR-NH2] | 50
Ac-GLRKFLRKFFNKIKR-NH2 [P-α, Ac-GLRKFLRKFFNKIKR-NH2] | 6.25
Ac-GLRKILRKFINKIKR-NH2 [P-α-03, Ac-GLRKILRKFINKIKR-NH2] | 6.25
Ac-GLRKLLRKFLNKIKR-NH2 [P-α-04, Ac-GLRKLLRKFLNKIKR-NH2] | 6.25
Ac-GLRKMLRKFMNKIKR-NH2 [P-α-06, Ac-GLRKMLRKFMNKIKR-NH2] | 12.5
Ac-GLRKVLRKFVNKIKR-NH2 [P-α-01, Ac-GLRKVLRKFVNKIKR-NH2] | 12.5
Ac-GLWKWLRKFWNKIKR-NH2 [P-β-02, Ac-GLWKWLRKFWNKIKR-NH2] | 12.5
Polymyxin B [reference compound] | 0.78

Tested on: C. freundii (MDR)
Test: MIC assay
Format: cell-based
Conditions: Gram-negative
Method in brief: as §1

Substance | MIC [µM]
Ac-GLFKFLRKFFNFIKR-NH2 [P-γ, Ac-GLFKFLRKFFNFIKR-NH2] | 50
Ac-GLFKFLRKFFNKIKR-NH2 [P-β, Ac-GLFKFLRKFFNKIKR-NH2] | 6.25
Ac-GLRKALRKFANKIKR-NH2 [P-α-05, Ac-GLRKALRKFANKIKR-NH2] | 50
Ac-GLRKFLRKFFNKIKR-NH2 [P-α, Ac-GLRKFLRKFFNKIKR-NH2] | 6.25
Ac-GLRKILRKFINKIKR-NH2 [P-α-03, Ac-GLRKILRKFINKIKR-NH2] | 6.25
Ac-GLRKLLRKFLNKIKR-NH2 [P-α-04, Ac-GLRKLLRKFLNKIKR-NH2] | 3.125
Ac-GLRKMLRKFMNKIKR-NH2 [P-α-06, Ac-GLRKMLRKFMNKIKR-NH2] | 6.25
Ac-GLRKVLRKFVNKIKR-NH2 [P-α-01, Ac-GLRKVLRKFVNKIKR-NH2] | 6.25
Ac-GLWKWLRKFWNKIKR-NH2 [P-β-02, Ac-GLWKWLRKFWNKIKR-NH2] | 12.5

Tested on: not listed separately
Test: Hemolytic assay
Format: cell-based, human
Conditions: not given
Method in brief: (§2)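 Human erythrocytes from heparinised blood, washed three times in PBS (centrifuged 1800 rpm, 4 °C, 5 min), used as a 5 % (v/v) suspension. Peptide two-fold dilutions in PBS, final 0.78–50 μM. Incubation 1 h at 37 °C, then 3000 rpm for 5 min; supernatant hemoglobin read at A405. Controls: PBS (0 %) and 1 % Triton X-100 (100 %). Five replicates; HC₅₀ derived as median hemolytic concentration.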

Substance | hemolysis at 50 µM [%]
Ac-GLRKFLRKFFNKIKR-NH2 [P-α, Ac-GLRKFLRKFFNKIKR-NH2] | 1.5

Tested on: human red blood cells (hRBCs)
Test: Hemolytic assay
Format: cell-based
Conditions: median hemolytic concentration, 5 % hRBCs, 1 h, 37 °C
Method in brief: as §2

Substance | HC50 [µM]
Ac-GLFKFLRKFFNKIKR-NH2 [P-β, Ac-GLFKFLRKFFNKIKR-NH2] | 136.69
Ac-GLRKLLRKFLNKIKR-NH2 [P-α-04, Ac-GLRKLLRKFLNKIKR-NH2] | >1000

Tested on: not listed separately
Test: Cytotoxicity assay
Format: cell-based, human
Conditions: not given
Method in brief: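 293T human embryonic kidney cells were seeded and grown 24 h, then exposed for 24 h to a concentration series of test compound in DMEM. CCK-8 reagent was added for 2 h at 37 °C, and absorbance was read at 450 nm. Five replicates per sample.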

Substance | CC50 [µM]
Ac-GLFKFLRKFFNKIKR-NH2 [P-β, Ac-GLFKFLRKFFNKIKR-NH2] | 28.2
Ac-GLRKLLRKFLNKIKR-NH2 [P-α-04, Ac-GLRKLLRKFLNKIKR-NH2] | 193

Tested on: all bacteria tested
Test: Geometric mean of MICs and selectivity index, all bacteria
Format: cell-based
Conditions: geometric mean of MICs against all bacteria
Method in brief: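 Geometric mean of the broth-microdilution MICs (μM) across all bacterial strains tested. It serves as the denominator of the selectivity index, SI = HC₅₀ (μM) / GM.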

Substance | GMall [µM]
Ac-GLFKFLRKFFNKIKR-NH2 [P-β, Ac-GLFKFLRKFFNKIKR-NH2] | 7.02
Ac-GLRKFLRKFFNKIKR-NH2 [P-α, Ac-GLRKFLRKFFNKIKR-NH2] | 7.02
Ac-GLRKLLRKFLNKIKR-NH2 [P-α-04, Ac-GLRKLLRKFLNKIKR-NH2] | 3.94

Tested on: Gram-positive bacteria
Test: Geometric mean of MICs and selectivity index, Gram-positive bacteria
Format: cell-based
Conditions: geometric mean of MICs

Substance | GM+ [µM]
Ac-GLFKFLRKFFNKIKR-NH2 [P-β, Ac-GLFKFLRKFFNKIKR-NH2] | 6.25
Ac-GLRKFLRKFFNKIKR-NH2 [P-α, Ac-GLRKFLRKFFNKIKR-NH2] | 6.25
Ac-GLRKLLRKFLNKIKR-NH2 [P-α-04, Ac-GLRKLLRKFLNKIKR-NH2] | 3.13

Tested on: Gram-negative bacteria
Test: Geometric mean of MICs and selectivity index, Gram-negative bacteria
Format: cell-based
Conditions: geometric mean of MICs

Substance | GM- [µM]
Ac-GLFKFLRKFFNKIKR-NH2 [P-β, Ac-GLFKFLRKFFNKIKR-NH2] | 7.43
Ac-GLRKFLRKFFNKIKR-NH2 [P-α, Ac-GLRKFLRKFFNKIKR-NH2] | 14.87
Ac-GLRKLLRKFLNKIKR-NH2 [P-α-04, Ac-GLRKLLRKFLNKIKR-NH2] | 4.42

Tested on: not listed separately
Test: Plasma stability by HPLC
Format: in vitro ADME
Conditions: human, human plasma 25 % (v/v)
Method in brief: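 An 8 mM aqueous stock of peptide (1 mL) was added to 3 mL of 25 % (v/v) human plasma and incubated at 37 °C with agitation, sampling from 0–48 h and up to 14 days. Each sample was quenched with an equal volume of 90 % acetonitrile/10 % TFA, cooled to 4 °C and spun at 10000 rpm for 10 min. Supernatant was quantified by HPLC against standard curves (0.0625–8 mM). Triplicates.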

Substance | half-life at 2 mM [h]
Ac-GLRKFLRKFFNKIKR-NH2 [P-α, Ac-GLRKFLRKFFNKIKR-NH2] | 15.3
Ac-GLRKLLRKFLNKIKR-NH2 [P-α-04, Ac-GLRKLLRKFLNKIKR-NH2] | 17.4

Tested on: not given
Test: not given
Conditions: commercially available antimicrobial peptide drug; cited from earlier work

Substance | half-life [h]
polymyxin E | 0.39
